# Experimental data of several laboratories.
# Each line is one published result; the experiments were not run side by side.
# Target: Calcium/calmodulin-dependent protein kinase kinase 2 (CAMKK2, Homo sapiens, UniProt Q96RR4)
Structure (SMILES),assay,conditions,remaining binding [%]
O=C(c1ccc(Nc2ncc(Cl)c(-c3ccc(Cl)s3)n2)cc1)N1CCC(N2CCCC2)CC1,"binding, competition with immobilised ligand",1 µM,65
CNC(=O)c1ccc(Nc2ncc(C(F)(F)F)c(NCc3nccnc3N(C)S(C)(=O)=O)n2)cc1,"cell-free assay, competition with immobilised ligand",0.1 µM,68
N[C@@H]1CCN(c2nccc(-c3cnn4ncccc34)n2)C1,binding,1 µM,100
COc1cccc(CNC(=O)c2nc3scc(COCc4ccc(C(=O)O)cc4)c3c(=O)[nH]2)c1,"cell-free assay, competition with immobilised ligand",1 µM,100
CN(CCCC(F)(F)F)c1nccc(-c2cnn3ncccc23)n1,binding,1 µM,100
C[C@@H](c1ccc(-n2cnc3c(N)ncnc32)cc1)N1CCc2nn(C)c(Cc3ccccc3)c2C1=O,"binding, competition with immobilised ligand",0.1 µM,94
CN(C)c1nccc(-c2cnn3ncccc23)n1,binding,1 µM,82
O=C(c1ccc(Nc2nccc(-c3cc4ccccc4s3)n2)cc1)N1CCC(N2CCCC2)CC1,"binding, competition with immobilised ligand",1 µM,82
N#Cc1ccc(Nc2ccc3[nH]c(=O)[nH]c3c2)c(Cl)c1,"cell-free assay, competition with immobilised ligand",1 µM,91
CN(C)c1ncc(F)c(-c2cnn3ncccc23)n1,binding,1 µM,86
O=C(O)[C@@H]1[C@@H](Cn2nnc3ccccc3c2=O)CC[C@H]1C(=O)c1ccc(OCCC2CCOCC2)cc1,"cell-free assay, competition with immobilised ligand",1 µM,100
COc1cnc(Nc2cccc(S(N)(=O)=O)c2)nc1N1CCN(c2ccccc2)C(=O)C1,"binding, competition with immobilised ligand",1 µM,100
C=CC(=O)N1CCC(C(=O)NCC(=O)N2CCN(c3nc(-c4cnc(N)nc4C(F)F)nc(N4CCOCC4)n3)CC2)CC1,"binding, competition with immobilised ligand",1 µM,95
COc1cnc(Nc2cccc(S(N)(=O)=O)c2)nc1N1CCN(c2ccccc2)CC1,"binding, competition with immobilised ligand",1 µM,92
Cc1cc(NC(=O)c2cccc(S(F)(F)(F)(F)F)c2)cc(-n2ccn3nc(-c4cccnc4)cc23)c1,"cell-free assay, competition with immobilised ligand",1 µM,99.6
C[C@@H]1CCN(c2nccc(-c3cnn4ncccc34)n2)C1,binding,1 µM,72
O=C(Nc1c[nH]nc1C(=O)NC1CCNCC1)c1cc(F)cc(F)c1,"binding, competition with immobilised ligand",1 µM,91
CO[C@H]1CC[C@H](CNc2ccc(S(=O)(=O)NC(=O)c3ccc(N4CCN(CC5=C(c6ccc(Cl)cc6)CC(C)(C)CC5)CC4)cc3Oc3cnc4[nH]ccc4c3)cc2[N+](=O)[O-])CC1,"cell-free assay, competition with immobilised ligand",1 µM,81
Cc1cnn2ncc(-c3ccnc(N(C)C)n3)c2c1,binding,1 µM,63
FC(F)(F)Oc1cccc(-c2cnc3ccc(-c4ccncc4)nn23)c1,"cell-free assay, competition with immobilised ligand",5 µM,55
